A selection: hits, their analogues and other compounds. The true share with any hit is near 1.1%.
Cneo AK release – Cryptococcus neoformans cell lysis inducers, primary screen, AK release luminescence, single concentration. lysis activity, % at 15 µM. AID 651654, 2012. 360,000 compounds, 0.2% hits. C. neoformans lysis, adenylate kinase release luminescence, 4 h; normalised: neutral wells 0, clomiphene wells 100;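 active = mean lysis activity across replicates of at least 80%, whatever share of replicates individually reach that level; inactive = mean lysis activity below 80%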
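Signal: Adenylate kinase release luminescence | Assay system: Log-phase Cryptococcus neoformans yeast cells | Input: Cells at 5 × 10^6 per mL | Buffer or medium: Fresh YPD growth medium | Compound: Single dose | Schedule: Static 4 h at 37 °C with compound, 1 h detection | Controls: Clomiphene | Read-out: Luminescence rise reflecting yeast cell lysis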
PglD inh – C. jejuni PglD acetyltransferase inhibitors, primary screen, biochemical, DTNB colorimetric, single point; 360,000 compounds, 0.098% hits; AID 602405, 2012; UDP-N-acetylbacillosamine N-acetyltransferase PglD (Campylobacter jejuni); inhibition, % at 12.5 µM; purified PglD enzyme, DTNB colorimetric CoA detection; in the data active = inhibition above about 16%, passing the limit was not always enough
CAL PDZ FP-1 – untagged CAL PDZ binding inhibitors, primary screen, biochemical, fluorescence polarization, HTS; Golgi-associated PDZ and coiled-coil motif-containing protein (Homo sapiens), Q9HD26; purified CAL PDZ, TMR-peptide fluorescence polarization, 1 h; inhibition, % at 24.9 µM; 300,000 compounds, 0.92% hits; AID 602252, 2012;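 active = mean inhibition of at least 30% with at least half of replicates also reaching 30%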
CAL PDZ FP-2 – CAL PDZ peptide-binding inhibitors, primary screen, biochemical, fluorescence polarization, Cer-tagged CAL PDZ, HTS; purified CAL PDZ, TMR-peptide fluorescence polarization, 1 h; Golgi-associated PDZ and coiled-coil motif-containing protein (Homo sapiens), Q9HD26; 330,000 compounds, 0.02% hits; inhibition, % at 20 µM;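 active = highest replicate inhibition of at least 40%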
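material = purified tagged CAL PDZ domain construct (CerCALP) | buffer or medium = sodium phosphate/NaCl buffer pH 7.4 with TCEP, IgG, Thesit | reagent = TMR-labelled reporter peptide T*-PRC34 bound in PDZ groove | incubation = 1 h room-temperature incubation prior to read | measured by = fluorescence polarization (mP) | evaluation = percent inhibition from loss of millipolarization | control set = unlabelled peptide and DMSO controls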
miR122 inh – miR-122 Renilla sensor signal increase in Huh7, primary screen, miR-122 inhibitor project, cell-based, single point, plate reader; Huh7 miR-122 Renilla luciferase sensor, 48 h; neutral wells = 0, positive control = 100; activation (reporter increase), % at 12.5 µM; 340,000 compounds, 0.3% hits; AID 602342, 2012;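 active = mean replicate activation score at least 90 and every replicate individually at or above 90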;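 note: higher luciferase means less miR-122 activity so hits act as miR-122 inhibitors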
Numbers stand for hits; 0 = inactive; - = not tested or not shown; + = active, no number; ! = a repeat was not active; [ ] = dose if it differs, or a comment.

SMILES | Cneo AK release | PglD inh | CAL PDZ FP-1 | CAL PDZ FP-2 | miR122 inh
COC(=O)c1sccc1NC(=O)c1c(Cl)cccc1Cl | 0 | 0 | 0 | - | 0
Cc1noc(C)c1S(=O)(=O)N(CC(=O)NCc1ccccc1)c1ccc(C(C)C)cc1 | 0 | 0 | - | 0 | -
C[C@H]1CN([C@@H](C)CO)C(=O)c2cc(C3=CCCCC3)cnc2O[C@H]1CN(C)CC1CCOCC1 | 0 | 0 | - | - | 0
C[C@H]1CN([C@@H](C)CO)S(=O)(=O)c2ccc(Br)cc2O[C@@H]1CN(C)C(=O)CCN1CCCCC1 | 80! | 0 | - | - | 0
O=C(Cn1ccc([N+](=O)[O-])n1)NCc1ccco1 | 0 | 0 | 0 | 0 | 0
CN[C@H]1CCc2cc(OC)c(OC)c(OC)c2-c2ccc(N(C)CC(OC)OC)c(=O)cc21 | 0 | 0 | 0 | - | 130
C[C@H](CO)N1C[C@H](C)[C@@H](CN(C)Cc2ccc(Cl)c(Cl)c2)Oc2ccc(NC(=O)C3CC3)cc2CC1=O | 0 | 0 | - | - | 0
Nc1nc(SCc2ccccc2)c2ncn(Cc3ccccc3)c2n1 | 0 | 0 | 41 | 0 | 0
O=C(Nc1cccc(F)c1)N[C@@H]1CC[C@@H](CCNS(=O)(=O)c2cccc(Cl)c2)O[C@@H]1CO | 0 | 0 | - | - | -
CCCC#Cc1ccc2c(c1)O[C@H](CN(C)C(=O)c1ccccn1)[C@@H](C)CN([C@H](C)CO)S2(=O)=O | 0 | 0 | - | - | 128[16.7 µM]
O=C(c1ccc2nccnc2c1)N1CCCC(Nc2ccc(F)c(F)c2)C1 (stereo unspecified) | 0 | 0 | 51 | 0 | 0
Cc1ccc(C)c(NS(=O)(=O)c2ccc(-c3cnc(C4CC4)o3)cc2)c1 | 0 | 0 | 0 | 0 | -
O=C(Nc1ccccc1N1CCOCC1)c1cccnc1 | 0 | 0 | 85 | 0 | 0
O=S(=O)(c1ccc(F)cc1)N1C[C@@H]2[C@H](c3ccccc31)[C@@H](CO)N2Cc1ccccc1Cl | 92 | 0 | - | - | 0
CCS(=O)(=O)NCC[C@H]1CC[C@H](NS(=O)(=O)c2cccc(F)c2)[C@@H](CO)O1 | 0 | 0 | - | - | -
C[C@@H]1CN([C@@H](C)CO)C(=O)c2cc(-c3cccc(C#N)c3)cnc2O[C@H]1CN(C)Cc1cccnc1 | 0 | 0 | - | - | 0
S=C(Nc1ccc2nsnc2c1)NC1CCCCC1 | - | - | 0 | 0 | -
CCCCNS(=O)(=O)c1cc(-c2nn(C)c(=O)c3ccccc23)ccc1C | 0 | 0 | 56 | 0 | 0
COc1ccc(S(=O)(=O)Nc2cc3c4c(oc3c3ccccc23)CCCC4=O)cc1 | 0 | 0 | - | 0 | 127
COc1ccc(-c2cnc3c(c2)C(=O)N([C@@H](C)CO)C[C@@H](C)[C@@H](CN(C)C(=O)C2CCOCC2)O3)cc1 | 0 | 0 | - | - | 0
C[C@@H]1CN([C@H](C)CO)C(=O)c2cccc(NS(=O)(=O)c3ccc(F)cc3)c2O[C@H]1CN(C)CC1CC1 | 0 | 0 | - | - | 0
CCC(=O)N1C[C@H](C)[C@H](OC)CN(C)C(=O)c2cc(NC(=O)Nc3ccc(Cl)cc3)ccc2OC[C@@H]1C | 0 | 0 | - | - | 0
CCN(CC)C(=O)CC(c1ccc(N(C)C)cc1)c1c(OC)cc(OC)c2c(-c3ccccc3)cc(=O)oc12 (stereo unspecified) | 0 | 0 | 0 | 0 | 99
S=C(Nc1ccccc1Cl)NC1CCCCCC1 | 0 | 0 | - | 0 | 149
C[C@H]1CN([C@@H](C)CO)C(=O)Cc2cc(NC(=O)Cc3ccccc3)ccc2O[C@@H]1CN(C)CC1CCCCC1 | 0 | 0 | - | - | 0
SMILES | Cneo AK release | PglD inh | CAL PDZ FP-1 | CAL PDZ FP-2 | miR122 inh
CC1CN(C(=O)CSc2cn(CC(=O)N3CCOCC3)c3ccccc23)CC(C)O1 (stereo unspecified) | 0 | 0 | 0 | 0 | 0
C(=N\NCc1ccccc1)/c1ccc2ncccc2c1 | 0 | 0 | - | - | 0
Cc1sc2nc(CN3CCN(c4ccc(O)cc4)CC3)[nH]c(=O)c2c1C | - | - | 45 | 0 | -
Cc1ccc(CNC(=O)C(c2ccccc2)c2ccccc2)cc1 | 0 | 0 | 94 | 0 | -
COc1ccccc1CNC(=O)C[C@@H]1CC[C@@H]2[C@H](COc3ccc(NC(C)=O)cc3C(=O)N2C)O1 | 101 | 0 | - | - | 0
O=C(CN1C(=O)c2ccccc2C1=O)NNC1=NS(=O)(=O)c2ccccc21 | 0 | 0 | 30 | 0 | 0
COc1ccc(S(=O)(=O)N[C@@H]2C=C[C@H](CC(=O)N3CCC(Cc4ccccc4)CC3)O[C@H]2CO)cc1 | 0 | 0 | - | - | -
COc1ccc(S(=O)(=O)N2CCOC2CNC(=O)C(=O)NCc2ccncc2)cc1 (stereo unspecified) | 0 | 0 | + | 0 | -
O=C(Nc1ccc(N2CCOCC2)c(Cl)c1)c1cccnc1 | 0 | 0 | - | 0 | 0
CN(C)Cc1cn(CC[C@H]2CC[C@@H](NC(=O)Nc3ccccc3F)[C@@H](CO)O2)nn1 | 0 | 0 | - | - | -
COc1ccccc1NS(=O)(=O)c1cc(NC(=O)CCC2CCCC2)ccc1N1CCOCC1 | 0 | 0 | - | 0 | 119
CC1(C(=O)NCC(F)(F)F)CCN1C(=O)Cc1ccc(-c2ccccc2)cc1 (stereo unspecified) | 0 | 0 | - | - | 0
CC(C)c1ccc(NS(=O)(=O)c2ccc(-n3cccn3)cc2)cc1 | 0 | 0 | 0 | 0 | 0
C[C@@H]1CN([C@@H](C)CO)C(=O)c2cc(-c3cccc(C(=O)N(C)C)c3)cnc2O[C@@H]1CN(C)C(=O)Cc1ccccn1 | 0 | 0 | - | - | 0
O=C(CCCCn1c(=O)[nH]c2ccccc2c1=O)NCCc1c[nH]c2ccccc12 | 0 | 0 | - | 0 | 0
CCC(=O)N[C@@H]1CC[C@H](CCNC(=O)Nc2ccc(F)cc2)O[C@@H]1CO | 0 | 0 | - | - | -
CC(CCc1ccccn1)C(=O)C(C)CCc1ccccn1 (stereo unspecified) | 0 | 0 | 81 | 0 | 0
C[C@@H]1CN([C@H](C)CO)C(=O)c2cc(-c3cncnc3)cnc2O[C@@H]1CN(C)C(=O)Nc1ccc2c(c1)OCO2 | 0 | 0 | - | - | 0
O=C(NC1CCCCC1)N[C@@H]1CC[C@@H](CCNS(=O)(=O)c2ccc(Cl)cc2)O[C@@H]1CO | 0 | 0 | - | - | -
